Reference: ChEMBL document CHEMBL1154682, “Discovery of novel benzoxazinones as potent and orally active long chain fatty acid elongase 6 inhibitors” (J Med Chem, 2009)

Legend:
[1] = biological target: T1, Very long chain fatty acid elongase 6 (Homo sapiens, UniProt Q9H5J4); test: Inhibition of human ELOVL6 expressed in Pichia pastoris using palmitoyl-CoA by long chain fatty acyl-CoA elongation assay
T1 sequence (Q9H5J4 whole entry): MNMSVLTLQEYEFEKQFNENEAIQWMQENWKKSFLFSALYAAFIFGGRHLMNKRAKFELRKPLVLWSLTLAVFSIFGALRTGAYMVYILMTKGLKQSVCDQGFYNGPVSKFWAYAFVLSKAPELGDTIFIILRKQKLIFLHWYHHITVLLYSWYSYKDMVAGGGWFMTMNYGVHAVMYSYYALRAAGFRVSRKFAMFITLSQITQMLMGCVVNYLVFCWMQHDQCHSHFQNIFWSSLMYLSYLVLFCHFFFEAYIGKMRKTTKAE
How it was run: (§1)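 Microsomes (3 μg) from Pichia pastoris SMD1168 expressing FLAG-tagged human or mouse ELOVL6 were incubated 1 h at 37 °C in 100 mM potassium phosphate pH 6.5 with 40 μM palmitoyl-CoA, 20 μM malonyl-CoA plus [14C]-malonyl-CoA, 500 μM NADPH, 200 μM BSA and 1 μM rotenone. DMSO was 1.0% final. After HCl hydrolysis, filter-retained 14C was counted. IC50 came from nonlinear regression on % of control.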

[2] = Unbound fraction in C57BL/6N mouse plasma; format: ADME, cell-free
How it was run: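 Equilibrium dialysis was run with C57BL/6N mouse plasma adjusted to pH 7.4 and spiked with 1 μM compound, dialysed against PBS for 6 h at 37 °C. Both sides were analysed by LC-MS/MS. Unbound fraction = Cf/Cp × 100. Mean of n = 3.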

[3] = biological target: T2, Very long chain fatty acid elongase 6 (Mus musculus, UniProt Q920L5); test: Inhibition of mouse ELOVL6 expressed in Pichia pastoris using palmitoyl-CoA by long chain fatty acyl-CoA elongation assay; how it was run: as §1
T2 sequence (Q920L5 whole entry): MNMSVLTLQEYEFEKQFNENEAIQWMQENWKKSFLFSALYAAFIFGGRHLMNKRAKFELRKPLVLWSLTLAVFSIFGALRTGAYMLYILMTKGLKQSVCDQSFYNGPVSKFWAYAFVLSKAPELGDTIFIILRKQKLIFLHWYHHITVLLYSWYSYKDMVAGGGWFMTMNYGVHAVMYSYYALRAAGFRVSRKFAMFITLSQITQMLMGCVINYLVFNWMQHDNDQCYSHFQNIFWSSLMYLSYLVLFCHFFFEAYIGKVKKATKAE

[4] = biological target: T2, Very long chain fatty acid elongase 6; test: Inhibition of ELOVL6 in mouse H2.35 cells assessed as elongation index; format: cell-based
How it was run: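 Subconfluent mouse hepatoma H2.35 cells were kept at 33 °C in DMEM with 200 nM dexamethasone and 4% FBS. Lipids were hydrolysed in NaOH at 70 °C, and fatty acids extracted and quantified by radio-HPLC. Elongation index = (C18:0 + C18:1) / (C16:0 + C16:1).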

Work on `O=C(Nc1ccc(F)cc1)OCC1(c2ccccc2)OC(=O)Nc2ccc(Cl)cc21` (stereo not drawn) yielded an IC50 [1] greater than 10000 nM.
`O=C1Nc2ccc(Cl)cc2C(CNC(=O)c2ccc(F)cc2)(C(F)(F)F)O1` (stereo not drawn) showed a fraction unbound [2] of 0.053.
Compound `O=C(Nc1ccc(F)cc1)OCC1(C(F)(F)F)OC(=O)Nc2ccc(Cl)cc21` (stereo not drawn) has an IC50 [1] of 142 nM.
`CC1(COC(=O)Nc2ccc(F)cc2)OC(=O)Nc2ccc(Cl)cc21` (stereo not drawn) showed an IC50 [1] of 1360 nM.
Work on `O=C1Nc2ccc(-n3cccn3)cc2C(CNC(=O)c2ccc(F)cc2)(C(F)(F)F)O1` (single isomer, unassigned; (+)) yielded an IC50 [3] of 29 nM and an IC50 [4] of 58 nM.
Compound `CCC1(COC(=O)Nc2ccc(F)cc2)OC(=O)Nc2ccc(Cl)cc21` (stereo not drawn) has an IC50 [1] of 2260 nM.
`CS(=O)(=O)c1ccc(C(=O)NCC2(C(F)(F)F)OC(=O)Nc3ccc(Cl)cc32)cc1` (stereo not drawn) gave an IC50 [1] greater than 10000 nM.
